These results are taken from ChEMBL document CHEMBL1125464, “1,3,6-trisubstituted indoles as peptidoleukotriene antagonists: benefits of a second, polar, pyrrole substituent” (J Med Chem, 1992).

The species entered for experiment [1] is Cavia porcellus. Briefly: Inhibition of LTE4 (8 nM) induced contraction of guinea pig tracheal spirals at a concentration of 1 uM. The class given is functional, Trachea. The method in brief:
(§1)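 Paired tracheal spirals at 37 °C in Krebs gassed with 95% O2/5% CO2 under 2 g tension, given repeated LTE4 challenges of 10 min. Compound or vehicle added 10 min before a third challenge. % inhibition = (2nd − 3rd response)/2nd × 100, corrected by subtracting the vehicle value. Paired t test, n ≥ 4.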

Experiment [2] is filed under the species Cavia porcellus. Description: Inhibition constant for the displacement of [3H]LTD4 on guinea pig lung parenchymal membranes. Further details: species or system Lung parenchyma. The method in brief: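 Membranes from perfused lungs of male Hartley guinea pigs (300-400 g) in PIPES pH 7.5 with 10 mM CaCl2, 10 mM MgCl2, 2 mM cysteine and 2 mM glycine. 1 nM 3H-LTD4 at 22 °C for 30 min; nonspecific binding with 2 uM LTD4. Filtration, then scintillation counting. IC50 by nonlinear least squares, Ki by Cheng-Prusoff; mean of two experiments in duplicate.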

The species entered for experiment [3] is Cavia porcellus. Briefly: Inhibition of LTE4 (8 nM) induced contraction of guinea pig tracheal spirals at a concentration of 0.33 uM. It counts as functional, Trachea. Summed up: as §1
For experiment [4], the species on record is Cavia porcellus. Briefly: Inhibition of LTE4 (8 nM) induced contraction of guinea pig tracheal spirals at a concentration of 0.50 uM. It counts as functional, Trachea. Summed up:
as §1

For experiment [5], the species on record is Cavia porcellus. Briefly: Dissociation constant on guinea pig tracheal spirals utilizing LTE4 as agonist. The settings on record: Trachea.
Experiment [6] deals with Cavia porcellus. Briefly: Protection of conscious guinea pig lung function was determined by comparison of time required for the challenged animals to exhibit labored abdominal breathing after oral dose of 0.3 uM/kg. It counts as functional. Summed up: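 Conscious guinea pigs pretreated with indomethacin (10 mg/kg ip) and propranolol (5 mg/kg ip). Compound in PEG400 (<10% v/v)/PBS given orally 180 min before a challenge of up to 5 min with aerosolized 60 uM LTD4. Time to abdominal dyspnea scored blind. % protection is taken against vehicle controls; no end point by 300 s counts as 100%. Unpaired t test.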

For the compound `COc1cc(C(=O)O)ccc1Cc1cn(C)c2ccc(C(=O)NCC3CCCC3)cc12`, the Inhibition in experiment [1] is 33%. This compound returned a Ki in experiment [2] of 422 nM.
For the compound `CCCCOC(=O)Nc1ccc2ccn(Cc3ccc(C(=O)O)cc3OC)c2c1`, the Inhibition in experiment [3] turned out to be 25%; in experiment [4], 54%. The Kb in experiment [5] stood at 155 nM.
Compound `COc1cc(C(=O)NS(=O)(=O)c2ccccc2C)ccc1Cn1cc(C)c2ccc(NC(=O)CC3CCCC3)cc21` returned a Protection in experiment [6] of 54%. The compound also came in with a Kb in experiment [5] of 0.456 nM.

The Inhibition is the percentage by which the read-out fell short of the control. Low values mean little suppression, high ones strong suppression. As usually defined, the Ki is a measure of affinity in units of concentration, obtained from inhibition or displacement. A lower Ki goes with tighter binding.
